Results pooled from the literature.
Lines come from different studies, so protocols differ.
Target: Acetylcholinesterase (ACHE, Homo sapiens, UniProt P22303)
Effect on: enzyme activity
Action: inhibitor

c1ccc2c(c1)[I+]c1ccccc1-2 — IC50: 16.1 µM
C=CCn1c2cc(OC(=O)CCCCN3CCN(Cc4ccccc4C)CC3)ccc2c2ccnc(C)c21 — IC50 (Ellman): 0.0157 µM
COc1ncccc1-c1cnn2ccc(N3CCN(C(=O)OC(C)C)CC3)nc12 — IC50: > 60 µM
CCOP(=O)(OCC)Oc1ccc2c(C)c(Cl)c(=O)oc2c1 — IC50 (Ellman): 0.111 µM
O=c1[nH]cc(Br)c(=O)[nH]1 — IC50 (Ellman): 0.151 µM
CC(=O)O[C@H]1C[C@@H]2CC[C@@H]3[C@H](CC[C@@]4(C)[C@H]3C[C@H]([N+]3(C)CCCCC3)[C@@H]4OC(C)=O)[C@@]2(C)C[C@@H]1N1CCCCC1 — IC50: 16.5 µM
C=CCn1c2cc(OC(=O)CCCN3CCN(Cc4ccccc4)CC3)ccc2c2ccnc(C)c21 — IC50 (Ellman): 0.0497 µM
C#CCNc1nc(NCCCC2CCN(Cc3ccccc3)CC2)c(C#N)cc1C#N — IC50 (Ellman): 0.001 µM
Cc1ccc(S(=O)(=O)n2cc(Br)c(=O)[nH]c2=O)cc1 — IC50 (Ellman): 0.088 µM
C=CCn1c2cc(OC(=O)CCCCCCN3CCN(Cc4ccccc4)CC3)ccc2c2ccnc(C)c21 — IC50 (Ellman): 0.286 µM
O=c1[nH]cc(CO)c(=O)[nH]1 — IC50 (Ellman): 0.205 µM
C=CCn1c2cc(OC(=O)CCCCN3CCN(Cc4cccc(C(F)(F)F)c4)CC3)ccc2c2ccnc(C)c21 — IC50 (Ellman): 0.748 µM
CCCCNc1ccc(C(=O)OCCN(CC)CC)cc1 — IC50: 18.7 µM
CC(=O)n1ccc(=O)[nH]c1=O — IC50 (Ellman): 0.136 µM
C=CCn1c2cc(OC(=O)CCCCN3CCN(Cc4ccc(Cl)cc4)CC3)ccc2c2ccnc(C)c21 — IC50 (Ellman): 0.28 µM
O=C(NCCCNc1c2c(nc3ccccc13)CCCC2)c1ccccc1O — IC50 (Ellman): 1.02 µM
C=CCn1c2cc(OC(=O)CCCCCN3CCN(Cc4ccccc4)CC3)ccc2c2ccnc(C)c21 — IC50 (Ellman): 0.157 µM
CN1CCN(CCOc2ccc3occc(=O)c3c2)CC1 — IC50 (Ellman; pH 7.4): 72.9 µM
C#CCNc1nc(NCCCCC2CCN(Cc3ccccc3)CC2)c(C#N)cc1C#N — IC50 (Ellman): 0.0029 µM
COc1cc2c3cc1Oc1cc(ccc1O)C[C@@H]1c4c(cc(OC)c(O)c4Oc4ccc(cc4)C[C@@H]3N(C)CC2)CC[N+]1(C)C — IC50 (Ellman): 57.6 µM
CN1CCN(CCCCOc2ccc3occc(=O)c3c2)CC1 — IC50 (Ellman; pH 7.4): 6.43 µM
C=CCn1c2cc(OC(=O)CCCCN3CCN(Cc4ccc(C(F)(F)F)cc4)CC3)ccc2c2ccnc(C)c21 — IC50 (Ellman): 0.122 µM
CNC(=O)Oc1cccc2ccccc12 — IC50 (Ellman): 2.78 µM
